Results taken from ChEMBL document CHEMBL1129241, “Immunosuppressive cyclolignans” (J Med Chem, 1996).
Converted amounts (≈) assume the structure as drawn.

Tests used:
[1] = Compound was tested for Cytotoxic activity by lymphocyte viability assay.; conditions: Mus musculus
Outline: (§1)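 Balb/c mouse splenocytes alone, added to wells holding dried test compound (eight dilutions, 10 to 3.33 × 10^-6 mg/mL, applied in EtOH and evaporated); culture-medium wells serve as nonspecific control. Incubated 96 h at 37 °C, 5% CO2, then MTT added; formazan dissolved in 2-propanol and absorbance read at 570 nm.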

[2] = species: Mus musculus; assay: (§2) Compound was tested for Immunosuppression activity by mixed lymphocyte reaction (MLR) in murine splenocytes of mice; assay type: functional
Outline: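 Two-way MLR: Balb/c and C57Bl/6 splenocytes combined in wells holding dried compound (eight dilutions, 10 to 3.33 × 10^-6 mg/mL, applied in EtOH and evaporated; duplicates). Incubated 96 h at 37 °C, 5% CO2, then pulsed 15 h with [3H]thymidine. Incorporated label counted after glass-fibre filtration. Proliferation expressed as percent of control; IC50 interpolated.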

[3] = Non cytotoxic IM activity index which is the ratio of IC50 of LcV to IC50 of MLR; assay type: functional
[4] = Compound was tested for Cytotoxic activity by lymphocyte viability assay; conditions: Mus musculus; outline: as §1
[5] = species: Mus musculus; assay: as §2; assay type: functional, organism-based
Outline: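 Two-way mixed lymphocyte reaction using splenocytes from Balb/c and C57Bl/6 mice, combined in equal volumes. Compounds were dissolved in absolute EtOH and tested at eight dilutions from 10 to 3.33 × 10^-6 mg/mL, in duplicate, with the solvent dried onto the wells. Cultures ran 96 h at 37 °C in 5% CO2, then were pulsed 15 h with [3H]thymidine. Incorporation was counted by scintillation; IC50 was interpolated from % proliferation relative to control.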

COC(=O)[C@@H]1[C@H](c2cc(OC)c(OC)c(OC)c2)c2cc3c(cc2C2=NN(C(C)=O)C[C@H]21)OCO3
IC50 [1]: > 100 µg/mL | IC50 [2]: 7.68 µg/mL (≈ 15.9 µM) | Selectivity index [3]: >13

COC(=O)[C@@H]1[C@H](c2cc(OC)c(OC)c(OC)c2)c2cc3c(cc2C2=NN(c4ccc(C)cc4)C[C@H]21)OCO3
IC50 [1]: > 26 µg/mL | IC50 [2]: 0.848 µg/mL (≈ 1.6 µM) | Selectivity index [3]: >31

COC(=O)[C@@H]1[C@H](c2cc(OC)c(OC)c(OC)c2)c2cc3c(cc2C(=O)[C@H]1CO)OCO3
IC50 [1]: > 25 µg/mL | IC50 [2]: 1.41 µg/mL (≈ 3.17 µM) | Selectivity index [3]: >18

COc1cc([C@@H]2c3cc4c(cc3[C@H](O)[C@H]3COC(=O)[C@H]23)OCO4)cc(OC)c1OC [PODOFILOX]
IC50 [4]: 280 µg/mL (≈ 676 µM) | Selectivity index [3]: >2190 | IC50 [5]: < 0.128 µg/mL

COc1cc(C2c3cc4c(cc3CC3COC(=O)C32)OCO4)cc(OC)c1OC(C)=O (configuration not stated)
IC50 [1]: 15.8 µg/mL (≈ 37.1 µM) | Selectivity index [3]: 220 | IC50 [5]: 0.0718 µg/mL (≈ 0.168 µM)

COc1cc([C@@H]2c3cc4c(c(O)c3C[C@H]3COC(=O)[C@@H]32)OCO4)cc(OC)c1O
IC50 [1]: 12.8 µg/mL (≈ 32 µM) | IC50 [2]: < 0.00495 µg/mL | Selectivity index [3]: >2586

COc1cc(C2C3=C(COC3=O)Cc3cc4c(cc32)OCO4)cc(OC)c1OC (configuration not stated)
IC50 [1]: 27.5 µg/mL (≈ 69.4 µM) | Selectivity index [3]: >3333 | IC50 [5]: 0.00825 µg/mL (≈ 0.0208 µM)

COc1cc([C@@H]2c3cc4c(cc3C(=O)[C@H]3COC(=O)[C@H]23)OCO4)cc(OC)c1O
IC50 [1]: > 25 µg/mL | IC50 [2]: 11.8 µg/mL (≈ 29.6 µM) | Selectivity index [3]: >2

COc1cc([C@@H]2c3cc4c(c(O)c3C[C@H]3COC(=O)[C@@H]32)OCO4)cc(OC)c1OC [BETA-PELTATIN A]
IC50 [1]: 19.7 µg/mL (≈ 47.5 µM) | IC50 [2]: < 0.00945 µg/mL | Selectivity index [3]: >2085

COc1cc([C@@H]2c3cc4c(cc3C3=NN(c5ccccc5)C[C@H]3[C@@H]2COC(C)=O)OCO4)cc(OC)c1OC
IC50 [1]: > 100 µg/mL | IC50 [2]: 9.29 µg/mL (≈ 17.5 µM) | Selectivity index [3]: >11

COc1cc(C2c3cc4c(cc3[C@@H](OC(C)=O)C3COC(=O)C23)OCO4)cc(OC)c1OC(C)=O (some centres not stated)
IC50 [1]: 22.8 µg/mL (≈ 47.1 µM) | Selectivity index [3]: 50 | IC50 [5]: 0.453 µg/mL (≈ 0.935 µM)

COc1cc([C@@H]2c3cc4c(cc3C[C@H]3COC(=O)[C@@H]32)OCO4)cc(OC)c1O [4'-DEMETHYLDEOXYPODOPHYLLOTOXIN]
IC50 [1]: 11.5 µg/mL (≈ 29.9 µM) | IC50 [2]: 0.00281 µg/mL (≈ 0.00731 µM) | Selectivity index [3]: 4097

COc1cc([C@@H]2c3cc4c(cc3[C@@H](O)[C@H]3COC(=O)[C@H]23)OCO4)cc(OC)c1OC [EPIPODOPHYLLOTOXIN]
IC50 [1]: > 65 µg/mL | IC50 [2]: 0.229 µg/mL (≈ 0.553 µM) | Selectivity index [3]: >284

COc1cc([C@@H]2c3cc4c(cc3C3=NOC[C@H]3[C@@H]2C(=O)O)OCO4)cc(OC)c1OC
IC50 [1]: 30 µg/mL (≈ 70.2 µM) | IC50 [2]: < 0.009 µg/mL | Selectivity index [3]: >3333
